Screening results from PubChem.
In the library only some 2.9% were active in any assay of this set; here they are far more common.
SENP1 FRET inh – blocks the human SENP1 SUMO protease catalytic domain; Q9P0U3; recombinant SENP1 catalytic domain, CyPet-SUMO1-YPet FRET cleavage; 360,000 tested, 0.21% active; inhibition, % at 10 µM;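 active means inhibition at least 30% at 10 µM, raw YFP signal under a set limit, fluorescence ratio 0.5 to 1.5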
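Test system: recombinant human SENP1 catalytic domain, His6-tagged / Medium: pH 8 Tris buffer with EDTA, NaCl, BME, BSA, NP40, catalase / Also added: SUMO1 FRET substrate flanked by Cypet and Ypet, 25 nM / Times: 50 min reaction at room temperature / Signal: FRET, CFP and YFP emission / Control set: no-enzyme low control and enzyme-plus-DMSO high control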
SENP6 block – SENP6 protease inhibition. Recombinant SENP6 catalytic domain, aminoluciferin luminescence. 330,000 tested, 1.8% active. inhibition, % at 10 µM. Q9GZR1;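 active means inhibition above about 50% at the single tested dose, limit read from the data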
Target sequence (Q9GZR1 628-1112 limits assumed): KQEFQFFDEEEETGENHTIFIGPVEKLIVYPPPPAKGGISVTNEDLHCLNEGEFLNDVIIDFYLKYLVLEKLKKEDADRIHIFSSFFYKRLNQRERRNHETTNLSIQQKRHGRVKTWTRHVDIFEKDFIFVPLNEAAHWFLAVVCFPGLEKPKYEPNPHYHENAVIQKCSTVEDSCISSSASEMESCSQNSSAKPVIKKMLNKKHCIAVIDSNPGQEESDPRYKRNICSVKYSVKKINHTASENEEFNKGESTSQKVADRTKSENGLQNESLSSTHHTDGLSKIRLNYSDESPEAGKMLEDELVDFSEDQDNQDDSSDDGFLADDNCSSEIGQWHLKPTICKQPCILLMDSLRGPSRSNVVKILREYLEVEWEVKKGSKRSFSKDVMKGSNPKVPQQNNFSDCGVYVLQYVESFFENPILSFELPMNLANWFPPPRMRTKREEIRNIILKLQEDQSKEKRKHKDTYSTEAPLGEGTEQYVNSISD
SENP7 inh – inhibitors of human SENP7 protease | Q9BQF6 | recombinant SENP7, Z-RLRGG-aminoluciferin luminescence, 40 min | inhibition, % at 5 µM | 330,000 tested, 1.5% active | AID 434973;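 active means inhibition above about 50% at the single test dose, limit read from the data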
HSP90 inh – blocks HSP90-mediated luciferase refolding in reticulocyte lysate | Rabbit reticulocyte lysate, luciferase refolding luminescence, 3 h | 290,000 tested, 0.91% active | inhibition, % at 5.6 µM;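 active means inhibition above the screen-wide mean plus 3 SD, computed separately per campaign, cut at about 16% in these data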;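 further: inhibitors lower the luminescence because luciferase stays unfolded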
SENP8 block-1 – SENP8 protease inhibition | 330,000 tested, 1.2% active | AID 2540 | purified SENP8, Z-RLRGG-aminoluciferin cleavage, luminescence | inhibition, % at 10 µM; in the data active means inhibition above about 50%
SENP8 block-2 – blocks human SENP8 cleavage of Nedd8 substrate; Q96LD8; recombinant SENP8, Nedd8 substrate fluorescence; inhibition, % at 20 µM; 360,000 tested, 0.64% active; in the data active means inhibition mostly above about 40%, no sharp cut-off; inactive means mostly below about 27%
SENP1 conf – SENP1 (human) inhibition, single concentration confirmation; shares compounds with SENP1 FRET inh; recombinant SENP1, CyPet-SUMO1-YPet FRET cleavage; inhibition, % at 10 µM; 520 tested, 34% active; in the data active means inhibition mostly above about 35%, no sharp cut-off; inactive means mostly below about 32%
SENP1 kinetic – SENP1 (human) inhibition, kinetic confirmation; shares compounds with SENP1 FRET inh; recombinant SENP1, CyPet-SUMO1-YPet FRET kinetic cleavage; inhibition, % at 10 µM; 520 tested, 26% active; in the data active means inhibition mostly above about 32%, no sharp cut-off; inactive means mostly below about 29%
Hits are given with their value; n = inactive; x = not tested or not shown.

SMILES	SENP1 FRET inh	SENP6 block	SENP7 inh	HSP90 inh	SENP8 block-1	SENP8 block-2	SENP1 conf	SENP1 kinetic
Cc1ccc2cc(/C=C(\C#N)C(N)=O)c(N3CCCCC3)nc2c1	75	n	n	n	n	n	50	39
Cc1cc(C(=O)CN2C(=O)C(=O)N(Cc3ccccc3)C2=O)c(C)n1-c1ccccc1F	n	n	n	n	n	n	x	x
COc1ccc(-c2nc3ncccn3c2Nc2ccccc2)cc1	37	n	n	n	n	n	n	n
COCCn1c(C)cc(C(=O)CSc2nc3ccccc3o2)c1C	n	n	n	n	n	n	x	x
C=CCc1c(C)nc(-c2ccccc2)nc1Nc1ccccc1O	47	n	n	n	n	n	n	n
Cc1ccc(Nc2c(-c3ccc(N(C)C)cc3)nc3ncccn23)cc1	n	n	n	n	n	n	x	x
Cc1nc2ccc(NS(=O)(=O)c3ccc(F)c(F)c3)cc2s1	54	n	n	x	n	n	n	n
COC(=O)[C@]1(C)N[C@H](CN(C)C(=O)c2ccccc2)[C@@H]2C(=O)N(C)C(=O)[C@@H]21	n	n	n	x	n	n	x	x
Cc1ccc(NC(=O)Cn2c(=O)c3cccn3c3ccccc32)c(Cl)c1	n	n	n	n	n	n	x	x
CC(=O)c1sc(NC(=O)c2c(F)cccc2F)nc1-c1ccccc1	n	n	n	n	n	n	x	x
COc1cc(/C=N\NC(=O)OC(C)(C)C)ccc1OC(=O)c1ccco1	n	n	n	n	n	n	x	x
CC(=NNc1ccc([N+](=O)[O-])cn1)c1ccc(N)cc1	41	x	x	x	x	58	n	n
COC(=O)C1=C(C)N(Cc2ccco2)C(=O)/C1=C\c1ccc(N(C)C)cc1	46	n	n	n	n	n	n	n
Cc1ccoc1C(=O)Nc1ccc(CC(=O)O)cc1	n	n	n	n	n	n	x	x
O=c1cc(-c2ccccc2)oc2ccc(Cl)cc12	n	x	x	x	x	n	x	x
O=C(/C=C/c1cccc([N+](=O)[O-])c1)Nc1cc(C(=O)O)cc(C(=O)O)c1	n	n	n	n	n	n	x	x
Cc1nc2ccc(NS(=O)(=O)c3ccc(Br)cc3)cc2s1	41	n	n	x	n	n	n	n
CC1Nc2ccc(C(=O)NC3CCCCC3)cc2NC1=O (stereo not drawn)	41	n	n	n	n	n	n	n
Cc1onc(-c2ccccc2Cl)c1C(=O)OCC(=O)N1CCN(c2ccccc2)CC1	n	n	n	x	n	n	x	x
Cc1ccsc1C(=O)OC(C)C(=O)NC1CCCCC1C (stereo not drawn)	n	n	n	x	n	n	x	x
Cc1nc2ccc(NS(=O)(=O)c3ccccc3F)cc2s1	55	n	n	x	n	n	n	38
C=CCNC(=O)c1cccc2c1C(=O)c1ccc(N3CCOCC3)cc1S2(=O)=O	80	n	n	x	n	n	61	45
COc1ccc(N2CCN(C(=O)c3ccc4c(c3)NC(=O)C(CSCc3ccccc3F)N4)CC2)cc1 (stereo not drawn)	33	x	x	x	x	n	n	n
O=C(CSc1n[nH]c(=O)n1C1CC1)Nc1ccc(F)c(Cl)c1	44	n	n	x	n	n	n	n
O=C1C2C(c3ccccc3)C=CC(c3ccccc3)C2C(=O)N1c1ccccn1 (stereo not drawn)	41	n	n	n	n	n	54	46
COc1ccc2oc(=O)c(/C(N)=N/NC(=O)c3ccncc3)cc2c1	37	n	n	n	n	n	n	n
COC(=O)c1ccc(NC(=O)c2cccc(C)c2)cc1	n	n	n	n	n	n	x	x
COc1ccc(C(=O)/C=C/Nc2ccc(NC(C)=O)cc2)cc1OC	n	n	n	n	n	n	x	x
C/C(=N\NC(=O)c1ccncc1)c1cc2ccccc2oc1=O	n	n	n	n	n	n	x	x
Cc1csc(NC(=O)c2ccccc2C(=O)O)n1	n	n	n	n	n	n	x	x
